61 molecules from ChEMBL document CHEMBL4834416, “The Discovery of Novel ACA Derivatives as Specific TRPM2 Inhibitors that Reduce Ischemic Injury Both In Vitro and In Vivo” (J Med Chem, 2021) can be followed below.

Each structure is given as a SMILES string. pIC50: −log10 of the molar value. Calls of active or inactive are those of the source. The rule behind the calls is not given here. Some results are limits rather than exact numbers.

Series [1] addresses T1, Transient receptor potential cation channel subfamily M member 2 (Homo sapiens, UniProt O94759). The experiment in a line: Inhibition of human TRPM2 expressed in HEK293T cells assessed as suppression of H2O2-induced calcium flux at 1 uM measured after 30 mins by Fluo-3/AM assay. Format: cell-based. (In general: A change in cytosolic calcium serves as a functional read-out for many receptors and channels.)

For series [2], the target named is T1, Transient receptor potential cation channel subfamily M member 2. The experiment in a line: Inhibition of human TRPM2 expressed in HEK293T cells assessed as suppression of H2O2-induced calcium flux at 0.3 uM measured after 30 mins by Fluo-3/AM assay. Format: cell-based.
Series [3] has the same target. Briefly: Inhibition of human TRPM2 expressed in HEK293T cells assessed as blocked of ADPR-activated current by whole cell patch clamp electrophysiology. Format: cell-based. A general note: The patch-clamp technique gives a direct electrical read-out from membranes.
In series [4] the test system is SH-SY5Y. Briefly: Cytotoxicity against human SH-SY5Y cells assessed as toxicity at 30 uM incubated for 24 hrs by CCK-8 assay. In kind it is cell-based. The method, boiled down: (§1)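 SH-SY5Y cells were seeded at 2 × 10⁴ per well and grown 12 h at 37 °C. They were then treated with compound (1–30 μM) under normoxic, normal-glucose conditions for 24 h. CCK-8 (10%) was added for 2 h at 37 °C and OD450 read. Viability was taken relative to untreated control after blank subtraction, with three replicate wells.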
In general terms: Tetrazolium assays rely on reduction of a dye to a coloured formazan, in cell work by metabolically active cells.

Series [5] addresses Transient receptor potential cation channel subfamily M member 8 (Homo sapiens, UniProt Q7Z2W7). Briefly: Inhibition of human TRPM8 expressed in HEK293T cells assessed as blocked of menthol-activated current at 10 uM by whole cell patch clamp electrophysiology relative to control. Format: cell-based. The method, boiled down: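 Whole-cell patch clamp was run at room temperature on HEK293T cells transiently cotransfected with human TRPM8 plus GFP, 24–48 h before recording. ECS was 145 NaCl, 5.6 KCl, 2 MgCl₂, 1.2 CaCl₂, 10 HEPES, pH 7.2. Current was activated with 1 mM menthol, and compound was perfused at least 60 s after it stabilized. Inhibition was calculated relative to stable agonist current minus residual current; n = 3–6.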

Another series concerns the target Phospholipase A2 (Homo sapiens, UniProt P04054). The experiment in a line: Inhibition of PLA2 (unknown origin) using soybean phosphatidylcholine as substrate at 10 uM preincubated for 30 mins followed incubated for 60 mins after substrate addition by microplate reader relative to control. The method, boiled down: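 PLA2 (4 μg/L in PBS) was preincubated 30 min at 37 °C with inhibitor in 125 mM Tris. Substrate was then added for 60 min: soybean phosphatidylcholine with Tris, CaCl₂, sodium deoxycholate and 0.5% Triton X-100. Liberated free fatty acids were quantified colorimetrically at OD550. Results are % inhibition versus enzyme without inhibitor, n = 3.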

The subject of series [6] is SH-SY5Y. Briefly: Neuroprotective activity against oxygen glucose deprivation/reperfusion-induced cell death in human SH-SY5Y cells assessed as cell viability at 3 uM […] by CCK8 assay relative to control. In kind it is functional.
In series [7] the test system is SH-SY5Y. The experiment in a line: Cytotoxicity against human SH-SY5Y cells assessed as cell viability under normoxic/normal sugar condition at 10 to 30 uM by CCK-8 assay. Format: cell-based. The settings on record: dose 10-30 µM. The method in brief:
as §1

Sequence of Transient receptor potential cation channel subfamily M member 8 (Q7Z2W7 whole entry, looked up, the tested form may be a part): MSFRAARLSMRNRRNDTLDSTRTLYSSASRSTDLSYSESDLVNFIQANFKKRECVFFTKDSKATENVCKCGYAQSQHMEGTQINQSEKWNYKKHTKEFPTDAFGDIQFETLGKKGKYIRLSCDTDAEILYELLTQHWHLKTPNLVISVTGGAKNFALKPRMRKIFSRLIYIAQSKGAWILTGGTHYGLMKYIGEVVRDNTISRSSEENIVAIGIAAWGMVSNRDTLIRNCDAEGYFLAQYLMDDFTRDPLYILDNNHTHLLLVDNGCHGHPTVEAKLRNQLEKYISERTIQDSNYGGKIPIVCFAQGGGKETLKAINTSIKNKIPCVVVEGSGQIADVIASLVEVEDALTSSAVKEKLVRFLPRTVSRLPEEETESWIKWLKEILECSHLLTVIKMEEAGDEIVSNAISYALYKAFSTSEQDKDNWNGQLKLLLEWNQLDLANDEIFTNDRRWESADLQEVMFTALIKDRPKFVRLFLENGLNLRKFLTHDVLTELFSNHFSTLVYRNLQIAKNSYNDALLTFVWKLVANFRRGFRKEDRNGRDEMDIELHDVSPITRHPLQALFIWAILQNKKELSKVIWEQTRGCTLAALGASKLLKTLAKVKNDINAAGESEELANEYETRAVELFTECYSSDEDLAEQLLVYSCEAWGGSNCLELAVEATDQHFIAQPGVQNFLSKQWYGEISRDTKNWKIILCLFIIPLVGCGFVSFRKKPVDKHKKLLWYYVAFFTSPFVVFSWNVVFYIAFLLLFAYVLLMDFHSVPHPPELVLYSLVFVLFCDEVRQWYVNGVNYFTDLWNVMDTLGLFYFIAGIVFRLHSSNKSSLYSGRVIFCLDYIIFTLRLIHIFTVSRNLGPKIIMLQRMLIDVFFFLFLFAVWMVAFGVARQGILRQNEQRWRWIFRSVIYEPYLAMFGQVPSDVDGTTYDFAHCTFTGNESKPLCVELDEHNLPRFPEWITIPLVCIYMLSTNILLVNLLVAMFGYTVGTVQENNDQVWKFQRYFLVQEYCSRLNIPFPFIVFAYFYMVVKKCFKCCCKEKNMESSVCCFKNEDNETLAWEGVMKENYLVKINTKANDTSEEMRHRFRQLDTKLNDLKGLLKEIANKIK
T1 sequence (O94759 whole entry): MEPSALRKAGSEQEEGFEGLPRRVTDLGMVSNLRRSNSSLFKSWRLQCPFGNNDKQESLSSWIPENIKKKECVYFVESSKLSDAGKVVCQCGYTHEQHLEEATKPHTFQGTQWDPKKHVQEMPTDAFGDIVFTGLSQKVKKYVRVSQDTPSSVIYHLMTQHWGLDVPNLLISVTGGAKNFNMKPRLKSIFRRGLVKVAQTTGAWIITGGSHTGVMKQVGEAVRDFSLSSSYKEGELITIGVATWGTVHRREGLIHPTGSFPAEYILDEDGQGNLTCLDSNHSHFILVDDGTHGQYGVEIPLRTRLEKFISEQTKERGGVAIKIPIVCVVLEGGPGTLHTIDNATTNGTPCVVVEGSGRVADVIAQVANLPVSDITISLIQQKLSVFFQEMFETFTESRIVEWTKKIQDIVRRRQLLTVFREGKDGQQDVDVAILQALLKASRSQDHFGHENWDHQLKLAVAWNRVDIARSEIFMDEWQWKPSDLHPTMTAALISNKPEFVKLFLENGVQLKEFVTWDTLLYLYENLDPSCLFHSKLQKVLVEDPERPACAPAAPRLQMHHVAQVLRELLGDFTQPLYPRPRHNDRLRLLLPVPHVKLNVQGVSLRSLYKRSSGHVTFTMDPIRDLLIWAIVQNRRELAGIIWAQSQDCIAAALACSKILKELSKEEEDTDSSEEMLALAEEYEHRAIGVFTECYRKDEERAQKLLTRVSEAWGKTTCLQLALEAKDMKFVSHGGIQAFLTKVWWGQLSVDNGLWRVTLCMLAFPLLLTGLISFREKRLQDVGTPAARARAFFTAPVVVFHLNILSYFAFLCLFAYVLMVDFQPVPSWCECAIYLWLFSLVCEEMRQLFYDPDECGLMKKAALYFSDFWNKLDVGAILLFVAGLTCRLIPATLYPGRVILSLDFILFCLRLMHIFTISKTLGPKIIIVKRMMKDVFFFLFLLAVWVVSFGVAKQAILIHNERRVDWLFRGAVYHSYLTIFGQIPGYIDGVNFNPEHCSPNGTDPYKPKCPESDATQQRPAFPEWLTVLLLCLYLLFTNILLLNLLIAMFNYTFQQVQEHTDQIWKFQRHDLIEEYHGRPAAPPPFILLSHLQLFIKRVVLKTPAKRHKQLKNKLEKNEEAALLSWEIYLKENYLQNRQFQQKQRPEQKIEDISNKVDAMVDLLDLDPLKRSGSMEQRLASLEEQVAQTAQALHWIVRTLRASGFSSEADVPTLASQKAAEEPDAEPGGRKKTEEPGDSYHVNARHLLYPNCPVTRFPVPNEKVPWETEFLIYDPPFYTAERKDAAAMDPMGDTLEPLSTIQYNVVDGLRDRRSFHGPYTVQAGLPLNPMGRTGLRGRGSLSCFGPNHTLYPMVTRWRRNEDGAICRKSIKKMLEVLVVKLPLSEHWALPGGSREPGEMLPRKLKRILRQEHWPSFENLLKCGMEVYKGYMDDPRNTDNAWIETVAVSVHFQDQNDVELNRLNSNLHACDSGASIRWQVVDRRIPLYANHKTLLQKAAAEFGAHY
Sequence of Phospholipase A2 (P04054 23-148 limits assumed): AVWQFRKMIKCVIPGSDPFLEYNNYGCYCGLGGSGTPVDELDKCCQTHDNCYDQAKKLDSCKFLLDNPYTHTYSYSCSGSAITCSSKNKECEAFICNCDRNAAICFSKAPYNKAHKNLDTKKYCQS

In the case of `Cc1ccccc1-c1ccc(/C=C/C(=O)Nc2ccccc2C(=O)O)cc1`, the inhibition in series [1] is over 45%.

Take `O=C(/C=C/c1ccc(N2CCCCC2)cc1)Nc1ccccc1C(=O)O`: the inhibition in series [1] is under 45%. For the same molecule, the inhibition entry in series [2] was “inactive”.

On to `O=C(/C=C/c1ccc(-c2cccnc2)cc1)Nc1ccccc1C(=O)O`, for which the inhibition in series [1] was under 45%. The inhibition entry in series [2] is “inactive”.

As for `O=C(/C=C/c1ccc(-c2ccccc2)cc1)Nc1ccc(F)cc1C(=O)O`, the inhibition in series [1] was over 45%.

On to `CCCCCc1ccc(/C=C/C(=O)Nc2cc(Cl)ccc2C(=O)O)cc1`, for which the inhibition in series [1] was over 45%.

In the case of `O=C(/C=C/c1ccc(Cl)cc1)Nc1ccccc1C(=O)O`, the inhibition in series [1] is under 45%. Moreover, the inhibition entry in series [2] was “inactive”.

In the case of `COc1ccc(-c2ccc(/C=C/C(=O)Nc3ccccc3C(=O)O)cc2)cc1`, the inhibition in series [1] is over 45%.

As for `CCCCCc1ccc(/C=C/c2ccccc2C(=O)O)cc1`, the inhibition in series [1] is under 45%.

`CCCCCc1ccc(/C=C/C(=O)Nc2ccc(C)cc2C(=O)O)cc1`: the pIC50 in series [3] is 6.01. For the same molecule, in the series with SH-SY5Y [4], the Activity was under 10%. Besides, the inhibition in series [5] is 85.6%; in series [1] it was over 45%. The inhibition result at Phospholipase A2 was “inactive”. The result with SH-SY5Y [6] was Active.

Consider `Cc1cc(-c2ccccc2)ccc1/C=C/C(=O)Nc1ccccc1C(=O)O`, for which the inhibition in series [1] was over 45%.

For the molecule `O=C(/C=C/c1ccc(-c2ccccc2)cc1)Nc1ccccc1C(=O)O`, the pIC50 in series [3] is 5.59. Further, the inhibition in series [1] was over 45%.

As for `O=C1CCCN(C(=O)/C=C/c2ccc(-c3ccccc3)cc2)c2ccccc21`, the inhibition in series [1] is under 45%.

Consider `Cc1ccc(-c2ccc(/C=C/C(=O)Nc3ccccc3C(=O)O)cc2)cc1`, for which the inhibition in series [1] is over 45%.

With `O=C(/C=C/c1ccc(-c2ccccc2)cc1)Nc1ccc(Br)cc1C(=O)O`, the pIC50 in series [3] is 6.39. The Activity with SH-SY5Y [4] was under 10%. Besides, the values for the inhibition in series [5] and in series [1] were 93.3% and over 45%, respectively. In addition, the inhibition entry at Phospholipase A2 is “inactive”. Also, the outcome in the series with SH-SY5Y [6] was Active.

As for `CCCCCc1ccc(/C=C/C(=O)Nc2c(C(=O)O)ccc(C)c2C)cc1`, in series [1], the inhibition was under 45%.

Take `CCCCCc1ccc(/C=C/C(=O)Nc2ccc(C(=O)O)cc2)cc1`: the inhibition in series [1] is under 45%.

As for `CCCCCc1ccc(/C=C/C(=O)Nc2c(C)cccc2C(=O)O)cc1`, the inhibition in series [1] was under 45%.

`Cc1ccc(/C=C/C(=O)Nc2ccccc2C(=O)O)cc1`: in series [1], the inhibition was under 45%. Moreover, in series [2], the inhibition entry was “inactive”.

Take `CC(C)(C)c1ccc(-c2ccc(/C=C/C(=O)Nc3ccccc3C(=O)O)cc2)cc1`: the inhibition in series [1] is over 45%.

Take `O=C(/C=C/c1ccc(-c2cccc([N+](=O)[O-])c2)cc1)Nc1ccc(Br)cc1C(=O)O`: in series [1], the inhibition was over 45%.

For `O=C(/C=C/c1ccc(-c2ccccc2)cc1)Nc1ccc(Cl)cc1C(=O)O`, the inhibition in series [1] was over 45%.

As to `CCCCCc1ccc(C(=O)Nc2ccccc2C(=O)O)cc1`, the inhibition in series [1] is over 45%.

With `CCCc1ccc(/C=C/C(=O)Nc2ccccc2C(=O)O)cc1`, the inhibition in series [1] was under 45%. The inhibition entry in series [2] was “inactive”.

On to `CCCCCc1ccc(/C=C/C(=O)Nc2cc(C)ccc2C(=O)O)cc1`, for which the pIC50 in series [3] is 6.33. Further, the Activity with SH-SY5Y [4] was under 10%; in the series with SH-SY5Y [7], “Non-Toxic”. Moreover, the figures for the inhibition in series [5] and in series [1] were 88.1% and over 45%, respectively. On Phospholipase A2, the inhibition result was “inactive”. Moreover, in the series on SH-SY5Y [6], the outcome was Active.

For `O=C(/C=C/c1ccc(-c2ccc(F)cc2)cc1)Nc1ccccc1C(=O)O`, in series [1], the inhibition was under 45%.

For `CCCCCc1ccc(/C=C/C(=O)c2ccccc2C(=O)O)cc1`, the inhibition in series [1] is over 45%.

As for `CC(C)c1ccc(-c2ccc(/C=C/C(=O)Nc3ccccc3C(=O)O)cc2)cc1`, the inhibition in series [1] was over 45%.

Consider `Cc1cccc(-c2ccc(/C=C/C(=O)Nc3ccccc3C(=O)O)cc2)c1`, for which, in series [1], the inhibition was over 45%.

As for `O=C(/C=C/c1ccc(-c2cccc([N+](=O)[O-])c2)cc1)Nc1ccccc1C(=O)O`, the pIC50 in series [3] was 6.40. For the same molecule, the values for the Activity in the series with SH-SY5Y [4] and with SH-SY5Y [7] were under 10% and “Non-Toxic”, respectively. Also, the inhibition in series [5] was 14.6%; on Phospholipase A2, 24.6%; in series [1], over 45%. The result in the series with SH-SY5Y [6] was Active.

Consider `O=C(/C=C/c1ccc(-c2ccccc2)cc1)N1C(=O)c2ccccc21`, for which the inhibition in series [1] was under 45%.

As to `O=C1CCN(C(=O)/C=C/c2ccc(-c3ccccc3)cc2)c2ccccc21`, the inhibition in series [1] was under 45%.

Take `O=C(/C=C/c1ccc(-c2cccc(Br)c2)cc1)Nc1ccccc1C(=O)O`: the inhibition in series [1] was over 45%.

Consider `CCCCCc1ccc(/C=C/C(=O)N2CCC(=O)c3ccccc32)cc1`, for which the inhibition in series [1] is under 45%.

Consider `CC(C)c1ccc(/C=C/C(=O)Nc2ccccc2C(=O)O)cc1`, for which, in series [1], the inhibition is under 45%. Also, the inhibition entry in series [2] is “inactive”.

On to `O=C(/C=C/c1ccc(-c2cccc(Cl)c2)cc1)Nc1ccccc1C(=O)O`, for which the inhibition in series [1] was over 45%.

Turning to `CC(C)NC(=O)c1ccc(/C=C/C(=O)Nc2ccccc2C(=O)O)cc1`, the inhibition in series [1] is under 45%. For the same molecule, the inhibition entry in series [2] was “inactive”.

Turning to `O=C(/C=C/c1ccc(N2CCOCC2)cc1)Nc1ccccc1C(=O)O`, the inhibition in series [1] was under 45%. For the same molecule, the inhibition entry in series [2] is “inactive”.

On to `Cc1ccc(C(=O)O)c(NC(=O)/C=C/c2ccc(-c3cccc([N+](=O)[O-])c3)cc2)c1`, for which the inhibition in series [1] was over 45%.

As for `Clc1ccccc1C(c1ccccc1)(c1ccccc1)n1ccnc1` [CLOTRIMAZOLE], the pIC50 in series [3] was 5.52.

Regarding `CCCCCc1ccc(/C=C/C(=O)Nc2c(C)cc(Cl)cc2C(=O)O)cc1`, the inhibition in series [1] was under 45%.

Take `Cc1cc(/C=C/C(=O)Nc2ccccc2C(=O)O)ccc1-c1ccccc1`: the inhibition in series [1] is over 45%.

For the molecule `CC(C)(C)c1ccc(/C=C/C(=O)Nc2ccccc2C(=O)O)cc1`, the inhibition in series [1] is under 45%. The inhibition entry in series [2] is “inactive”.

As for `O=C(/C=C/c1ccc(-c2ccccc2F)cc1)Nc1ccccc1C(=O)O`, the inhibition in series [1] is over 45%.

On to `O=C(/C=C/c1ccc(-c2ccc(C(F)(F)F)cc2)cc1)Nc1ccccc1C(=O)O`, for which the inhibition in series [1] is over 45%.

With `CCCCCc1ccc(/C=C/C(=O)Nc2cc(F)c(F)cc2C(=O)O)cc1`, the inhibition in series [1] was over 45%.

Consider `O=C(/C=C/c1ccc(-c2ccccc2)cc1)Nc1cc(Cl)ccc1C(=O)O`, for which, in series [1], the inhibition is over 45%.

For `CCCCCc1ccc(/C=C/C(=O)Nc2ccc(Br)cc2C(=O)O)cc1`, the inhibition in series [1] was over 45%.

Regarding `CCCCCc1ccc(/C=C/C(=O)Nc2cccc(C(=O)O)c2)cc1`, the inhibition in series [1] is over 45%.

Regarding `CCCCCc1ccc(/C=C/C(=O)N2CCCC(=O)c3ccccc32)cc1`, the inhibition in series [1] is under 45%.

In the case of `CCCCCc1ccc(/C=C/C(=O)Nc2c(Cl)cccc2C(=O)O)cc1`, the inhibition in series [1] was under 45%.

Consider `O=C(/C=C/c1ccc(-c2cccc(F)c2)cc1)Nc1ccccc1C(=O)O`, for which the pIC50 in series [3] is 6.08. Also, the Activity in the series on SH-SY5Y [4] was under 23.7%. In addition, the inhibition in series [1] is over 45%.

Turning to `CCOc1ccc(/C=C/C(=O)Nc2ccccc2C(=O)O)cc1`, in series [1], the inhibition was under 45%. In series [2], the inhibition result was “inactive”.

For the molecule `O=C(/C=C/c1ccccc1)Nc1ccccc1C(=O)O`, the inhibition in series [1] was under 45%. Moreover, the inhibition result in series [2] is “inactive”.

With `Clc1ccc(COC(Cn2ccnc2)c2ccc(Cl)cc2Cl)cc1` (stereo not drawn) [ECONAZOLE], the negative-log IC50 (pIC50) in series [3] is 5.52.

As to `CCc1ccc(-c2ccc(/C=C/C(=O)Nc3ccccc3C(=O)O)cc2)cc1`, the inhibition in series [1] was over 45%.

For `CCOC(=O)Cn1nc(-c2ccc(C(F)(F)F)cc2)c2c1CCCCC2`, the pIC50 in series [3] was 7.89.

In the case of `COc1cccc(-c2ccc(/C=C/C(=O)Nc3ccccc3C(=O)O)cc2)c1`, the inhibition in series [1] is over 45%.

In the case of `O=C(/C=C/c1ccc(-c2ccccc2C(F)(F)F)cc1)Nc1ccccc1C(=O)O`, in series [1], the inhibition is over 45%.

`COc1ccccc1-c1ccc(/C=C/C(=O)Nc2ccccc2C(=O)O)cc1`: the inhibition in series [1] is over 45%.

Consider `CCc1ccc(/C=C/C(=O)Nc2ccccc2C(=O)O)cc1`, for which the inhibition in series [1] was under 45%. The inhibition result in series [2] is “inactive”.

`CCCCCc1ccc(NC(=O)c2ccccc2C(=O)O)cc1`: in series [1], the inhibition was over 45%.

One may read the inhibition as the share of the control response that was lost under treatment. For orientation: pIC50 means the negative decadic logarithm of the IC50, by convention in mol/L.
